# Sampled rows, rich in hits. Any-hit rate of the full collection: about 4.1%.
# MC4R antag cAMP: MC4R antagonists of cAMP signaling, primary screen, cell-based, TR-FRET, antagonist arm of biased-ligand search; MC4R-expressing cells, MTII-stimulated cAMP, LANCE TR-FRET; 360,000 compounds, 0.48% hits; inhibition, % at 6.5 µM; Melanocortin receptor 4 (Homo sapiens), P32245;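 active means inhibition above its plate's cutoff, the mean of tested wells on that plate plus 3 SD, cut at about 29% in these data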;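 further: 0% = Melanotan II alone and 100% = Melanotan II plus saturating MCL0020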
#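 system = U2OS cells with stable human MC4R expression | also added = Melanotan II challenge after compound preincubation | dosing = one concentration, 6.5 µM nominal | incubation = compound 30 min, challenge 1 h, detection 1 h | measured by = TR-FRET with Eu-cAMP and labeled anti-cAMP, 671 nm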
# MPTP block: mitochondrial permeability transition pore inhibitors, primary screen, biochemical, isolated mouse mitochondria, absorbance; Ca2+ swelling absorbance, 30 min; inhibition, % at 10 µM; 360,000 compounds, 1.4% hits; AID 602449, 2012;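 active means inhibition of 50% or more, scaled per plate between neutral and stimulator controls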;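 further: 0% = DMSO wells given calcium and 100% = 1 mM EGTA wells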
# ATG4B inh: ATG4B protease inhibitors, primary screen, biochemical, fluorescence, uHTS; inhibition, % at 8.33 µM; 340,000 compounds, 0.51% hits; AID 504462, 2011; ATG4B cleavage of LC3-PLA2, NBD-HPC fluorescence, 1 h; Cysteine protease ATG4B (Homo sapiens), Q9Y4P1; in the data active means inhibition above about 40%
# Target sequence (Q9Y4P1 whole entry, looked up): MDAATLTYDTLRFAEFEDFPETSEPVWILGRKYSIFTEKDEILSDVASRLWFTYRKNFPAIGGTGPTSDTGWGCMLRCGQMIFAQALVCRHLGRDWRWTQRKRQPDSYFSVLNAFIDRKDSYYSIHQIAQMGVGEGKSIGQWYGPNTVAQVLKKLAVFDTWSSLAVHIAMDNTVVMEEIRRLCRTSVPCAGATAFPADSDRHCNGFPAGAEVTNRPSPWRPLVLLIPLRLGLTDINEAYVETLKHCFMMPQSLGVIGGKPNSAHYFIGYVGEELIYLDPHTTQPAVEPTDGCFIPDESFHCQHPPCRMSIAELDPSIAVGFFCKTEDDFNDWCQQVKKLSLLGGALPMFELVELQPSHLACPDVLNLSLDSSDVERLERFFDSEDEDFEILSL
# MC4R ag barr: MC4R agonists recruiting beta-arrestin, primary screen, cell-based, luminescence, agonist arm of biased-ligand search | U2OS MC4R beta-arrestin complementation; percent of melanotan II response, DMSO zero | activation, % at 8.9 µM | 360,000 compounds, 0.98% hits | AID 540308, 2011;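 active means activation above a per-plate cutoff, the mean activation of sample wells on that plate plus 3 SD, cut at about 8% in these data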
# SMARCA2 activ: SMARCA2 (BRM) function activators, primary screen, cell-based, luminescence, high throughput | MG213 cells, MMTV-luciferase reporter, dexamethasone, overnight | activation, % at 9.1 µM | 370,000 compounds, 1% hits; in the data active means activation above about 7.8%;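 further: 0% = vehicle wells and 100% = reference activator wells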
# SMARCA2 conf: SMARCA2 (BRM) function activators, confirmation, cell-based, luminescence, triplicate; shares compounds with SMARCA2 activ; 3,500 compounds, 30% hits; MG213 cells, MMTV-luciferase with dexamethasone, overnight; MG213 cells expressing E1A, Rb sequestered; DMSO wells 0%, reference activator 100%; activation, % at 9.1 µM;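 active means activation above its plate's cutoff, the mean activation of tested wells plus 3 SD, cut at about 7.9% in these data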
# GAL4-VP16 Luc: GAL4-VP16 luciferase reporter activation, counter-screen for SMARCA2 (BRM) activator project, cell-based, pG5luc, luminescence, high throughput; activation, % at 9.1 µM; 3,500 compounds, 41% hits; HEK293 GAL4-VP16 pG5luc reporter; scaled: DMSO wells 0%, SAHA wells 100%; shares compounds with SMARCA2 activ;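 active means activation above the solvent-only control well mean plus 3 SD, averaged across control plates, cut at about 5.2% in these data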
# * marks the source's active call; other numbers are inactive results; / = no result given.
SMILES,MC4R antag cAMP,MPTP block,ATG4B inh,MC4R ag barr,SMARCA2 activ,SMARCA2 conf,GAL4-VP16 Luc
Cc1ccc(N2CC(C(=O)N3CCC(C(=O)Nc4ccc(Br)cc4)CC3)CC2=O)cc1 (stereo unspecified),0,0,-12,1,-2,/,/
Nc1ccccc1/C=C/c1ccccc1N,-2,1,-4,2,9.9*,14*,10*
CNC(=O)COC(=O)c1ccccc1Nc1ccccc1,14,0,-4,-3,0,/,/
Cn1c(C2=C(O)CN(Cc3ccccc3)C2=N)nc2ccccc21,-2,0,5,0,8.6*,0,3
CCCCN(C)CCCNC(=O)c1cc(=O)[nH]c2ccc(S(=O)(=O)N3CCCCC3C)cc12 (stereo unspecified),5,2,-6,-3,8.2*,0,1
O=C(CCNC(=O)c1ccccc1)NCc1ccccc1F,2,0,-7,0,9.4*,7,4
COc1ccc(/C=N\NC(=O)CN2CCN(Cc3ccccc3)CC2)cc1OCc1ccccc1,/,/,/,/,-6,/,/
COc1cccc(CNS(=O)(=O)c2ccc3c(c2)CC(C)N3C(=O)C2CC2)c1 (stereo unspecified),3,27,-12,-2,-3,/,/
CCCC#C/C(CCC)=C1\c2ccccc2C(=O)N1c1ccccc1,/,/,/,/,0,/,/
Cn1c(=NC(=O)c2cccc([N+](=O)[O-])c2)sc2ccccc21,-6,2,5,-1,8.7*,6,14*
COc1cccc(OCCn2cc(C(=O)c3ccco3)c3ccccc32)c1,2,2,-4,-2,-2,/,/
CCOC(=O)C(=O)Nc1ccccc1C(=O)Nc1ccc(OC)cc1,12,0,2,0,9.1*,0,1
COc1cccc(N(C(=O)CCl)C(C(=O)NCCc2ccccc2)c2cccs2)c1 (stereo unspecified),5,14,7,3,-7,/,/
O=S1(=O)c2ccccc2-c2c(nnn2CC2CCCCC2)CN1C1CC1,/,/,/,/,-4,/,/
COc1ccccc1NC(=S)OC1CCC12CCC(c1ccccc1)CC2 (stereo unspecified),/,/,/,/,0,/,/
CCOC(=O)CC[C@H]1CC[C@]2(CCCN(C(=O)c3ccco3)C2)O1,/,/,/,/,-4,/,/
Cc1ccc(SCC(=O)NNC(=O)c2ccccc2)cc1C,5,-1,-3,-2,9.6*,-4,-2
Cc1cccc(C(=O)NCCc2ccccc2)c1,12,-1,3,1,11*,8,14*
CCn1c(COc2ccccc2C)nnc1SCC(=O)N1CCN(c2ccccc2)CC1,0,0,1,2,-3,/,/
COc1ccc(/C=N/NC(=O)c2ccncc2)cc1OC,-3,0,-5,-1,-3,/,/
CC(=O)Nc1cc(C)c(S(C)(=O)=O)c(C)c1,9,-1,6,-1,8.1*,-2,2
Oc1c(Br)cc(/C=N/n2c(-c3ccccc3)n[nH]c2=S)c(O)c1Br,-1,2,12,-1,/,/,/
COc1cc2sc3cc(NCc4ccc(C)o4)ccc3c(=O)c2cc1OC,4,0,-7,-1,8.7*,8.9*,9.3*
O=C(CSC1=NCCS1)N1CCc2ccccc21,0,1,-4,-1,8.1*,12*,8.4*
COc1cccc2cc(-c3nc(-c4cccs4)cs3)c(=O)oc12,7,0,-4,3,8.6*,4,11*
SMILES,MC4R antag cAMP,MPTP block,ATG4B inh,MC4R ag barr,SMARCA2 activ,SMARCA2 conf,GAL4-VP16 Luc
CCOc1ccc(-n2c(SCC(=O)Nc3ccc4cn[nH]c4c3)nnc2-c2ccncc2)cc1,/,/,/,/,-4,/,/
COc1ccc(C(=O)NC(=S)NNC(=O)c2cnccn2)cc1,-5,1,-5,-1,33*,-3,1
O=[N+]([O-])c1ccc(N=Nc2ncc[nH]2)cc1,-17,1,4,-3,8.0*,-14,6.9*
Cc1nc(-c2ccccc2)nc2[nH]c(=O)n(-c3ccccc3)c(=O)c12,10,4,-1,0,11*,3,6.3*
COc1ccc(/C=N/Nc2ccc(C(=O)O)cc2)cc1OC,-20,-1,-7,0,9.1*,5,13*
CC(C)C[C@@H]1COc2cc(Br)ccc2S(=O)(=O)N1Cc1cn(Cc2ccco2)nn1,/,/,/,/,-2,/,/
COc1ccc(C(=O)N/N=C/c2ccc(N3CCOCC3)s2)cc1OC,-33,-1,0,-3,8.4*,-2,-1
NC(=O)/C=C\C(=O)Nc1cccc(C(F)(F)F)c1,-5,2,3,2,1,/,/
COc1cccc(N(C)C(=O)[C@@H](C)[C@@H](O)c2ccc(Cl)cc2)c1,/,/,/,/,-2,/,/
CCc1ccc(C(=O)CN2C(=O)NC(C)(c3ccc(C)cc3)C2=O)cc1 (stereo unspecified),16,1,-9,-1,9.1*,6,0
O=[N+]([O-])c1ccc2c(c1)C(N1CCN(CCO)CC1)Cc1ccc(F)cc1S2 (stereo unspecified),/,2,/,/,-2,/,/
C[C@@H]1NC(=O)/C(=C\c2ccccc2Br)NC1=O,2,0,3,-1,-1,/,/
Cc1cc(C(=O)COC(=O)CCc2nc3ccccc3c(=O)[nH]2)c(C)n1CC1CCCO1 (stereo unspecified),/,/,1,/,/,/,/
COC(=O)C1CN(Cc2cn(Cc3ccc(F)cc3)nn2)CCS(=O)(=O)N1Cc1ccccc1 (stereo unspecified),/,/,/,/,-3,/,/
CNC(=O)NC(=S)NC(=O)c1ccc(OC)cc1,11,0,-1,-2,10*,0,2
O=C1NC[C@H](CCCCN2C[C@H](Cc3ccc(O)cc3)N(CCc3ccccc3)C(=O)C2=O)N(CCC2CCCCC2)C1=O,/,-3,/,/,8,/,/
C=CCC12C=C(OC)C(=O)C(C1=O)C1c3ccccc3CC12 (stereo unspecified),/,/,/,/,-1,/,/
COc1cccc2sc(Nc3nnc(-c4ccccc4Cl)o3)nc12,-7,0,0,-1,8.8*,6,2
Cc1cccc(C(=O)Nc2nc3ncccn3c2-c2ccc(F)c(F)c2)c1,/,/,/,/,-2,/,/
CCCCCCCCN1C(=O)[C@@H](CC(=O)NCCCOC)C[C@@]2(C(=O)OC)C1=C[C@H](C(C)(C)C)O[C@@H]2C,/,/,/,/,-6,/,/
